ChEMBL document CHEMBL2057127, “Design, synthesis, modeling, biological evaluation and photoaffinity labeling studies of novel series of photoreactive benzamide probes for histone deacetylase 2” (Bioorg Med Chem Lett, 2012)
Activity calls are given as the source filed them. The calls are words filed in the database; no cut-off is given here.

Tests used:
[1] = target: T1, Histone deacetylase 1 (Homo sapiens, UniProt Q13547); assay: Inhibition of HDAC1 in human MDA-MB-231 cells assessed as inhibition of H4 deacetylation at 50 uM after 24 hrs by Western blot analysis; format: cell-based
T1 sequence (Q13547 whole entry): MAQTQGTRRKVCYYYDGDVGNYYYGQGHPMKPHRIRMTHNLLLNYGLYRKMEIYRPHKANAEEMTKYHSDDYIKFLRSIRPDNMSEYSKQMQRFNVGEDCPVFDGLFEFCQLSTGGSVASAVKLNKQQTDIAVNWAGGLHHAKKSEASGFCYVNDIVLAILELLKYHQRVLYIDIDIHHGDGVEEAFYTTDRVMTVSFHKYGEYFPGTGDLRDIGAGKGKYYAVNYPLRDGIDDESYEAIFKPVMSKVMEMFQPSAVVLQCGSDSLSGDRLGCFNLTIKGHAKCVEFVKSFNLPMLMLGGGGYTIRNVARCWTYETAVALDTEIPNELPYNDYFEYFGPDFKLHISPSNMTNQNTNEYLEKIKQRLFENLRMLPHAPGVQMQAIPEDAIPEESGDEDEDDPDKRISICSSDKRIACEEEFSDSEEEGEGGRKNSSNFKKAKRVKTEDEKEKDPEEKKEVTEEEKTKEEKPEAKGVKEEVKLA
Method in brief: (§1)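 MDA-MB-231 cells grown to 90% confluence in DMEM/10% FBS and treated with probes (50 µM final) or DMSO for 24 h at 37 °C, 5% CO2. Cells lysed in RIPA buffer with protease/phosphatase inhibitors, 25 µg total protein run on SDS-PAGE. Western blot with anti-acetyl histone H4, GAPDH as loading control; three independent experiments.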

[2] = target: T2, Histone deacetylase 8 (Homo sapiens) (UniProt Q9BY41); assay: Inhibition of human recombinant HDAC8 using BML-KI-178 as substrate at 10 uM by spectrofluorometric analysis; conditions: TDE = time-dependent effect
T2 sequence (whole entry): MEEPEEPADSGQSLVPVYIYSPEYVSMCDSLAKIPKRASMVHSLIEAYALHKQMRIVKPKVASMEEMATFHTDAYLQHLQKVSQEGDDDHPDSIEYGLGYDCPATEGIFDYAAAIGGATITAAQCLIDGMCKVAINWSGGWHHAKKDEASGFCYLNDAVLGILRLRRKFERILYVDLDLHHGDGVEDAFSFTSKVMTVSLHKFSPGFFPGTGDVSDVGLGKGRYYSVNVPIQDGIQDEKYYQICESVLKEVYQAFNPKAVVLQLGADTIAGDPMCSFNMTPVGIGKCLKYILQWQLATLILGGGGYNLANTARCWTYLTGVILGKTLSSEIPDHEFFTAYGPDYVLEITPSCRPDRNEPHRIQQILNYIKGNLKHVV

[3] = target: T3, Histone deacetylase 2 (Homo sapiens, UniProt Q92769); assay: Inhibition of HDAC2 in human MDA-MB-231 cells assessed as inhibition of H4 deacetylation at 50 uM after 24 hrs by Western blot analysis; format: cell-based; method in brief: as §1
T3 sequence (Q92769 whole entry): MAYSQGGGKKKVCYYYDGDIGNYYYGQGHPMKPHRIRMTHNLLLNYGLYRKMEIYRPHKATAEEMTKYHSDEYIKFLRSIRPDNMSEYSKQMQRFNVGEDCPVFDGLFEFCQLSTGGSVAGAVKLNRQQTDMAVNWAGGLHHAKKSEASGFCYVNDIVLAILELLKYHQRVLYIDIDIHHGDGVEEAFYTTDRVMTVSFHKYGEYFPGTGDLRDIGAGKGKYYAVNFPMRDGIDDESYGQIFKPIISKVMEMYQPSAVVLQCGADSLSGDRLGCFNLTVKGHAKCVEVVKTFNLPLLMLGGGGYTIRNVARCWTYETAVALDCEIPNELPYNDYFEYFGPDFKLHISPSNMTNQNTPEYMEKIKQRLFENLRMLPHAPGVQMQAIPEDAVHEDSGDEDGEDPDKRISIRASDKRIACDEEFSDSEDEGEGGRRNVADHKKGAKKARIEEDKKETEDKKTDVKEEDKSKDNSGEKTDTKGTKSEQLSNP

[4] = target: T1, Histone deacetylase 1; assay: Inhibition of human recombinant HDAC1 using Boc-L-Lys (Ac)-AMC as substrate preincubated with compound for 3 hrs measured after 35 mins by spectrofluorometric analysis
[5] = target: T3, Histone deacetylase 2; assay: Binding affinity to His-tagged human HDAC2 assessed as decrease in biotinylation of HDAC2 at 25 uM preincubated for 24 hrs measured after 1 hr by Western blot analysis in presence of five-fold molar excess of Trichostatin A
[6] = target: Histone deacetylase 3 (Homo sapiens) (UniProt O15379); assay: Inhibition of human recombinant HDAC3 using Boc-L-Lys (Ac)-AMC as substrate at 10 uM by spectrofluorometric analysis; conditions: TDE = time-dependent effect
Histone deacetylase 3 (Homo sapiens), sequence (O15379 whole entry): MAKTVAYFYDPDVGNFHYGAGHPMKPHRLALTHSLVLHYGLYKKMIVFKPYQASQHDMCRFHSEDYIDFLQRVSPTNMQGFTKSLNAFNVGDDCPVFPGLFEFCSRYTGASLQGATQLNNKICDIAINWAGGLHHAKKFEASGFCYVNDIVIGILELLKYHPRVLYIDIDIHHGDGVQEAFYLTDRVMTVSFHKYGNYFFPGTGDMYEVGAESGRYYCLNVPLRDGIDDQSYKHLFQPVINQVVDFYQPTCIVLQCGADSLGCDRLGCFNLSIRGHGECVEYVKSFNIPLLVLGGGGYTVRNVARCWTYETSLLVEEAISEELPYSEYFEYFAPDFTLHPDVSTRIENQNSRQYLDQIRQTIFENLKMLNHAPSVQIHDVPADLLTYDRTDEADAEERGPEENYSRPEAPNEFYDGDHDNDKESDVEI

[7] = target: T1, Histone deacetylase 1; assay: Inhibition of human recombinant HDAC1 using Boc-L-Lys (Ac)-AMC as substrate preincubated with compound for 5 mins measured after 35 mins by spectrofluorometric analysis
[8] = target: T3, Histone deacetylase 2; assay: Inhibition of human recombinant HDAC2 using Boc-L-Lys (Ac)-AMC as substrate preincubated with compound for 5 mins measured after 35 mins by spectrofluorometric analysis
[9] = target: T3, Histone deacetylase 2; assay: Inhibition of human recombinant HDAC2 using Boc-L-Lys (Ac)-AMC as substrate preincubated with compound for 3 hrs measured after 35 mins by spectrofluorometric analysis
[10] = target: T3, Histone deacetylase 2; assay: Inhibition of human recombinant HDAC2 using Boc-L-Lys (Ac)-AMC as substrate preincubated with compound for 24 hrs measured after 35 mins by spectrofluorometric analysis

Row | inhibition [1] | inhibition [2] | inhibition [3] | IC50 [4] [µM] | Activity [5] | inhibition [6] | IC50 [7] [µM] | IC50 [8] [µM] | IC50 [9] [µM] | Compound | IC50 [10] [µM]
1 | Active | tde | Active | 1.4 | Active | tde | 5.6 |  |  | [N-]=[N+]=NCc1cc(N=[N+]=[N-])cc(C(=O)Nc2cc(-c3cccs3)ccc2N)c1 | 
2 | Active | tde | Active |  |  | tde |  |  |  | [N-]=[N+]=Nc1ccc(C(=O)Nc2cc(-c3ccccc3)ccc2N)cc1 | 
3 |  | tde |  |  | Active | tde |  |  |  | [N-]=[N+]=NCCC(=O)Nc1ccc(C(=O)Nc2cc(N=[N+]=[N-])ccc2N)cc1 | 
4 | Active | tde | Active | 2.7 | Active | tde | 23 | 34 | 6.5 | [N-]=[N+]=NCCOc1ccc(C(=O)Nc2cc(-c3ccccc3)ccc2N)cc1N=[N+]=[N-] | 
5 | Active | tde | Active | 0.78 |  | tde | 3.8 | 3.8 | 1 | [N-]=[N+]=Nc1cccc(COC(=O)NCc2ccc(C(=O)Nc3cc(-c4ccccc4)ccc3N)cc2)c1 | 0.32
6 | Active | tde | Active |  | Active | tde |  |  |  | [N-]=[N+]=NCc1cc(COC(=O)NCc2ccc(C(=O)Nc3cc(-c4cccs4)ccc3N)cc2)cc(N=[N+]=[N-])c1 | 
7 | Active | tde | Active |  | Active | tde |  |  |  | [N-]=[N+]=NCc1cc(N=[N+]=[N-])cc(C(=O)Nc2cc(-c3ccccc3)ccc2N)c1 | 
8 | Active | tde | Active |  |  | tde |  |  |  | [N-]=[N+]=Nc1ccc(C(=O)Nc2cc(-c3cccs3)ccc2N)cc1 | 
9 | Active | tde | Active | 3.8 | Active | tde | 18 | 17 | 6.6 | [N-]=[N+]=NCCOc1ccc(C(=O)Nc2cc(-c3cccs3)ccc2N)cc1N=[N+]=[N-] | 
10 |  | tde |  |  |  | tde |  |  |  | Nc1ccc(-c2ccccc2)cc1NC(=O)c1ccc(CNC(=O)OCc2ccccc2)cc1 | 
11 | Active | tde | Active |  | Active | tde |  |  |  | [N-]=[N+]=NCc1cc(COC(=O)NCc2ccc(C(=O)Nc3cc(-c4ccccc4)ccc3N)cc2)cc(N=[N+]=[N-])c1 | 

Row | Compound | inhibition [1] | inhibition [2] | inhibition [3] | IC50 [4] [µM] | Activity [5] | inhibition [6] | IC50 [7] [µM] | IC50 [8] [µM] | IC50 [9] [µM] | IC50 [10] [µM]
12 | Nc1ccc(-c2ccccc2)cc1NC(=O)c1ccccc1 |  | tde |  | 0.052 |  | tde | 0.41 | 1.2 | 0.35 | 0.14
